Values belong to the molecule of their own block, whether it stands above or below them. Calls of active or inactive are those of the source. The calls are words filed in the database; no cut-off is given here.
Assays:
[1] = tested on: PBMC; assay: Antiinflammatory activity in human PBMC assessed as inhibition of phytohemagglutininin-induced IFN-gamma release after 24 hrs by FACSArray analysis; assay type: functional, cell-based
[2] = tested on: PBMC; assay: Antiinflammatory activity in human PBMC assessed as inhibition of phytohemagglutininin-induced IL10 release after 48 hrs by FACS Array analysis; assay type: functional, cell-based
[3] = tested on: PBMC; assay: Antiinflammatory activity in human PBMC assessed as inhibition of phytohemagglutininin-induced IL2 release after 24 hrs by FACS Array analysis; assay type: functional, cell-based
[4] = target: T1, Phosphodiesterase 4 (Homo sapiens, UniProt P27815+Q08499+Q07343+Q08493); assay: Inhibition of PDE4 in human U937 cells assessed as accumulation of [3H]adenosine by scintillation counting; assay type: cell-based; conditions: u-937
[5] = tested on: PBMC; assay: Antiinflammatory activity in human PBMC assessed as inhibition of IL4 release by FACS Array analysis; assay type: functional, cell-based
[6] = tested on: L929; assay: Cytotoxicity against mouse L929 cells up to 100 uM; assay type: cell-based
[7] = tested on: PBMC; assay: Antiinflammatory activity in human PBMC assessed as inhibition of phytohemagglutininin-induced IL5 release after 48 hrs by FACS Array analysis; assay type: functional, cell-based
[8] = tested on: PBMC; assay: Antiinflammatory activity in human PBMC assessed as inhibition of LPS-induced TNFalpha release in after 24 hrs by FACS Array analysis; assay type: functional, cell-based
[9] = tested on: PBMC; assay: Antiinflammatory activity in human PBMC assessed as inhibition of IL1-beta release by FACSArray analysis; assay type: functional, cell-based
[10] = target: High affinity cGMP-specific 3',5'-cyclic phosphodiesterase 9A (Homo sapiens) (UniProt O76083); assay: Inhibition of human recombinant PDE9 expressed in baculovirus-infected insect Sf9 cells at 10 uM by modified two-step method
High affinity cGMP-specific 3',5'-cyclic phosphodiesterase 9A (Homo sapiens), sequence (O76083 whole entry): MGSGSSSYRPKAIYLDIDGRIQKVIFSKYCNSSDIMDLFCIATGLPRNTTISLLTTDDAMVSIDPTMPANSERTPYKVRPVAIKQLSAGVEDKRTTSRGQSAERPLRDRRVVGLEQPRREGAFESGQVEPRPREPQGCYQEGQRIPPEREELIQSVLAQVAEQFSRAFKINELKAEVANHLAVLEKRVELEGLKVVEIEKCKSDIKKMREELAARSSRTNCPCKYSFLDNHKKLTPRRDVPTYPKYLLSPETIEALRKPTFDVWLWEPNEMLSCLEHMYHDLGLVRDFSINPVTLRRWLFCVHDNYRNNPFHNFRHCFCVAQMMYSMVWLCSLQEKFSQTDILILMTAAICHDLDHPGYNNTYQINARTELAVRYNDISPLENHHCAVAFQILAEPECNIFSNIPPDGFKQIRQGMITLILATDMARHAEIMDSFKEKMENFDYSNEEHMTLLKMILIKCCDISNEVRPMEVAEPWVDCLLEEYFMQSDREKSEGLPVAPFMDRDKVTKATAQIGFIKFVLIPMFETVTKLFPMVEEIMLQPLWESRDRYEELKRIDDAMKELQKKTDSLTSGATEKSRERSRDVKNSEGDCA

[11] = target: cGMP-dependent 3',5'-cyclic phosphodiesterase (Homo sapiens) (UniProt O00408); assay: Inhibition of human recombinant PDE2 expressed in baculovirus-infected insect Sf9 cells at 10 uM by modified two-step method
cGMP-dependent 3',5'-cyclic phosphodiesterase (Homo sapiens), sequence (O00408 whole entry): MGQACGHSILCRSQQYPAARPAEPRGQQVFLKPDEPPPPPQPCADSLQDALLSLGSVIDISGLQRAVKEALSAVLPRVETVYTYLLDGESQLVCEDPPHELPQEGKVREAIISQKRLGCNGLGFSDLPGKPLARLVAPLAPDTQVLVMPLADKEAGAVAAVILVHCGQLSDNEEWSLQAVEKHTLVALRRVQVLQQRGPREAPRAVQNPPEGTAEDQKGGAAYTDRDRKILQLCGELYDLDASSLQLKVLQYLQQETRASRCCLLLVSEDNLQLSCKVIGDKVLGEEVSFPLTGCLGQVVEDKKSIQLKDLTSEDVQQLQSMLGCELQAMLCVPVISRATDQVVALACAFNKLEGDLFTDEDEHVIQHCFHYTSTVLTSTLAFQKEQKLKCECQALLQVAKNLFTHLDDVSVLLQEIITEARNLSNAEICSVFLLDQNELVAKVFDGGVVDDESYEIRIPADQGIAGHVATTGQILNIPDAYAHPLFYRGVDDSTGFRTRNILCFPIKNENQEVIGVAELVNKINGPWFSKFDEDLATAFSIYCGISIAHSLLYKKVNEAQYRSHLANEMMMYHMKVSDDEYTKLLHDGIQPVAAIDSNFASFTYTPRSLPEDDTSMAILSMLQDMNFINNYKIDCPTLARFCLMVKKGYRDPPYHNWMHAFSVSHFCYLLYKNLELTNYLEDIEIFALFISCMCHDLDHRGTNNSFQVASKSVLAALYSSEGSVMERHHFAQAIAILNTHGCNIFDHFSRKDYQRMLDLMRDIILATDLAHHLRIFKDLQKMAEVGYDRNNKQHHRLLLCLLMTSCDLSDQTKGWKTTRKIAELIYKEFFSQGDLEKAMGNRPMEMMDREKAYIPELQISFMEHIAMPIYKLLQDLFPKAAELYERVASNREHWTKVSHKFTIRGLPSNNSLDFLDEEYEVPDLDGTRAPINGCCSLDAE

[12] = target: Phosphodiesterase 8 (Homo sapiens) (UniProt O95263+O60658); assay: Inhibition of human recombinant PDE8 expressed in baculovirus-infected insect Sf9 cells at 10 uM by modified two-step method
Phosphodiesterase 8 (Homo sapiens), sequence (O60658 whole entry, looked up, the tested form may be a part): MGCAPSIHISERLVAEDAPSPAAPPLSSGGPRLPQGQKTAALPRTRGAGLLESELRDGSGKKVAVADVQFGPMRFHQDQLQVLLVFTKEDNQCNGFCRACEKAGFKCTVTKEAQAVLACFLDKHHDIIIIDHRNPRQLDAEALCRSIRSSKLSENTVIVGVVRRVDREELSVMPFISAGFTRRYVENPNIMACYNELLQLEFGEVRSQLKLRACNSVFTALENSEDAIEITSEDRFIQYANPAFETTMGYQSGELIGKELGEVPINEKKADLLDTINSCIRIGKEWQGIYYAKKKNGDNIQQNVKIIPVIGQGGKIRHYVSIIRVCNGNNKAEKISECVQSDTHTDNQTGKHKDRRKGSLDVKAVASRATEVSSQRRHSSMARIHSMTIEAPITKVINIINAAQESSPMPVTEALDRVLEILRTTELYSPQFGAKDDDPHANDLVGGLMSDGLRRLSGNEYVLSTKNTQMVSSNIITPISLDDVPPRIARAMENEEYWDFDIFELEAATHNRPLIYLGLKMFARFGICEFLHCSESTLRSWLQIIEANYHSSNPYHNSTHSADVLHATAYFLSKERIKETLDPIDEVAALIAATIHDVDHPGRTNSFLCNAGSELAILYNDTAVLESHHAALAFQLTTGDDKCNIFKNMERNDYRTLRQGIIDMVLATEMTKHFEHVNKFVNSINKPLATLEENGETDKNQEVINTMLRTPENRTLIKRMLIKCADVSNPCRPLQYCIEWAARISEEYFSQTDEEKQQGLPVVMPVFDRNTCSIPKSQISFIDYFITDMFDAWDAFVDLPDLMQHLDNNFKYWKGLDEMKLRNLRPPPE
Phosphodiesterase 8 (Homo sapiens), sequence (O95263 whole entry, looked up, the tested form may be a part): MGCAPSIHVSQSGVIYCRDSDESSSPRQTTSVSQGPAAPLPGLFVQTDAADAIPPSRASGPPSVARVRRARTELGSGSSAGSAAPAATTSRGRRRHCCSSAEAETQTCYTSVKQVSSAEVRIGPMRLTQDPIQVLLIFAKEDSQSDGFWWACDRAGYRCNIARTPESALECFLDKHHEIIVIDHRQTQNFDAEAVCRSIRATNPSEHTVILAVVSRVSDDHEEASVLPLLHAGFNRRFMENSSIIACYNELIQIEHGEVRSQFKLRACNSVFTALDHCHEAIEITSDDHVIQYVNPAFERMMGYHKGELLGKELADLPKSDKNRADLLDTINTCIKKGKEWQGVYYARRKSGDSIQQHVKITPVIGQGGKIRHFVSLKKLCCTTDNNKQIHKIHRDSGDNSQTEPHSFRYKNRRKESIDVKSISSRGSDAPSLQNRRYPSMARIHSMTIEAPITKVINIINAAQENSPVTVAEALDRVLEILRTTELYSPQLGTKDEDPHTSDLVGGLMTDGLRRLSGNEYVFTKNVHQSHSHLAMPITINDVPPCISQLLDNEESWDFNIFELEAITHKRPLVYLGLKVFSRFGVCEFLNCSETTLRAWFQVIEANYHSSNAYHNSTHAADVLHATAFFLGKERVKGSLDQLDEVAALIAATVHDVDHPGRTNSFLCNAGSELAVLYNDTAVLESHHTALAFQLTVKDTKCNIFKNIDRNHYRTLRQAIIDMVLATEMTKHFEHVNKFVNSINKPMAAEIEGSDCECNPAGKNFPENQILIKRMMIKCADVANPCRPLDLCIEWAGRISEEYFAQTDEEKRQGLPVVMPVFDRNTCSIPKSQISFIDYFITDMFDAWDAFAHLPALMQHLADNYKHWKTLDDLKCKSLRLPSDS

[13] = target: T1, Phosphodiesterase 4; assay: Inhibition of human recombinant PDE4 catalytic domain expressed in baculovirus-infected insect Sf9 cells by modified two-step method
[14] = target: Phosphodiesterase 6 (Homo sapiens) (UniProt Q13956+P18545+P35913+O43924+P16499+P51160); assay: Inhibition of human recombinant PDE6 expressed in baculovirus-infected insect Sf9 cells at 10 uM by modified two-step method
[15] = tested on: Mus musculus; assay: Antiinflammatory activity in mouse ear edema model assessed as inhibition of PMA-induced ear edema at 1 mg/ear administered 2 times 30 mins before and 15 mins after PMA challenge measured after 6 hrs of PMA application relative to control; assay type: functional
[16] = target: cGMP-specific 3',5'-cyclic phosphodiesterase (Homo sapiens) (UniProt O76074); assay: Inhibition of human recombinant PDE5 expressed in baculovirus-infected insect Sf9 cells at 10 uM by modified two-step method
[17] = target: Dual specificity calcium/calmodulin-dependent 3',5'-cyclic nucleotide phosphodiesterase 1A (Homo sapiens, UniProt P54750); assay: Inhibition of human recombinant PDE1A3 expressed in baculovirus-infected insect Sf9 cells by modified two-step method
Dual specificity calcium/calmodulin-dependent 3',5'-cyclic nucleotide phosphodiesterase 1A, sequence (P54750 whole entry): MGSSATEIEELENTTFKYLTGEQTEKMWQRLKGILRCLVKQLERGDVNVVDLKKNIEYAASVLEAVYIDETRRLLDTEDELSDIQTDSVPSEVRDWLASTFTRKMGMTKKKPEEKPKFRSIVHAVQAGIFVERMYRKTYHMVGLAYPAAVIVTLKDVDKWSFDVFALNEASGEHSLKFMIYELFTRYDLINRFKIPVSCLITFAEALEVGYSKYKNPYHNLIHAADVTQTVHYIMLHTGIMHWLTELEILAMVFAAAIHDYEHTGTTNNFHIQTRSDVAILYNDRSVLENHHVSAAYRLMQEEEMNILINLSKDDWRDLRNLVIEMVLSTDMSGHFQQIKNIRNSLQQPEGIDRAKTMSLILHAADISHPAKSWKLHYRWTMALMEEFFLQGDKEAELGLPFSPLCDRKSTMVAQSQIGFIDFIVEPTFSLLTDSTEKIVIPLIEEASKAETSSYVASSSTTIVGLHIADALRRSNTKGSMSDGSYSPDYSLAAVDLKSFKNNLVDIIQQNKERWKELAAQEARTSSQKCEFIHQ
In short: (§1)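 Human recombinant enzymes from a baculoviral expression system, tested in a modified two-step PDE assay as part of a PDE1–11 isozyme panel. IC50 values were calculated from the means of three experiments.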

[18] = target: cAMP and cAMP-inhibited cGMP 3',5'-cyclic phosphodiesterase 10A (Homo sapiens) (UniProt Q9Y233); assay: Inhibition of human recombinant PDE10 expressed in baculovirus-infected insect Sf9 cells at 10 uM by modified two-step method
[19] = target: Dual 3',5'-cyclic-AMP and -GMP phosphodiesterase 11A (Homo sapiens) (UniProt Q9HCR9); assay: Inhibition of human recombinant PDE11 expressed in baculovirus-infected insect Sf9 cells at 10 uM by modified two-step method
[20] = target: Phosphodiesterase 3 (Homo sapiens, UniProt Q14432+Q13370); assay: Inhibition of human recombinant PDE3 catalytic domain expressed in baculovirus-infected insect Sf9 cells by modified two-step method; in short: as §1
[21] = target: High affinity 3',5'-cyclic-AMP phosphodiesterase 7A (Homo sapiens, UniProt Q13946); assay: Inhibition of human recombinant PDE7A1 expressed in baculovirus-infected insect Sf9 cells by modified two-step method
High affinity 3',5'-cyclic-AMP phosphodiesterase 7A, sequence (Q13946 whole entry): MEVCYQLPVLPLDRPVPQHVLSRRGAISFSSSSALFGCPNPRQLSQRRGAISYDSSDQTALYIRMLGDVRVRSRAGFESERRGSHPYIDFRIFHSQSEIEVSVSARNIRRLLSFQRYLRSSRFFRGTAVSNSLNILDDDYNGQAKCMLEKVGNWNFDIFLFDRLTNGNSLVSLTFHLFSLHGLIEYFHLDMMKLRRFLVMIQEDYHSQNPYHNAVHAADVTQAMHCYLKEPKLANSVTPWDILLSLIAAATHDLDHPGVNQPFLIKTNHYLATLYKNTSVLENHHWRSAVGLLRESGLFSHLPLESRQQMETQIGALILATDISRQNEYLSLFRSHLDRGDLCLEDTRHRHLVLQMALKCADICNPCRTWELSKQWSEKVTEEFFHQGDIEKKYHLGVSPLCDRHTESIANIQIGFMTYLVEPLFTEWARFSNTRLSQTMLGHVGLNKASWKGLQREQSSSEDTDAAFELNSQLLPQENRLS
In short: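 PDE7A1 was a human recombinant enzyme from a baculoviral expression system, tested in a modified two-step assay. Its substrate concentration was reduced compared with the other panel isozymes. IC50 values were calculated from the means of three experiments.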

[22] = tested on: Mus musculus; assay: Antiinflammatory activity in mouse ear edema model assessed as inhibition of PMA-induced ear edema at 3 mg/ear administered 2 times 30 mins before and 15 mins after PMA challenge measured after 6 hrs of PMA application relative to control; assay type: functional

IC50 [4]: > 30000 nM
SMILES: N#Cc1ccc(Oc2ccc3c(c2)B(O)OC3)cc1
IC50 [1]: > 10000 nM
IC50 [2]: > 10000 nM
IC50 [3]: > 10000 nM
inhibition [5]: inactive
Activity [6]: Non-toxic
IC50 [7]: > 10000 nM
IC50 [8]: > 10000 nM
inhibition [9]: inactive

SMILES: N#Cc1ccc(Oc2ccc3c(c2)COB3O)cc1 [CRISABOROLE]
inhibition [10]: inactive
inhibition [11]: inactive
inhibition [12]: inactive
IC50 [13]: 110 nM
inhibition [14]: inactive
inhibition (INH) [15]: 78%
inhibition [16]: inactive
IC50 [1]: 830 nM
IC50 [2]: 5300 nM
IC50 [3]: 610 nM
IC50 [4]: 490 nM
inhibition [5]: inactive
Activity [6]: Non-toxic
IC50 [7]: 2400 nM
IC50 [8]: 540 nM
IC50 [17]: 6100 nM
inhibition [18]: inactive
inhibition [19]: inactive
inhibition [9]: inactive
IC50 [20]: 6400 nM

IC50 [4]: 450 nM
SMILES: OB1OCc2cc(Oc3ccc(C(F)(F)F)cc3)ccc21

SMILES: COCc1nc2c([nH]1)c(=O)n(C)c(=O)n2CC(C)C
IC50 [17]: 10000 nM

SMILES: C[C@@H]1C[C@H]2[C@@H]3CCC4=CC(=O)C=C[C@]4(C)[C@@]3(F)[C@@H](O)C[C@]2(C)[C@@]1(O)C(=O)CO [DEXAMETHASONE]
inhibition (INH) [15]: 72%

IC50 [4]: 4400 nM
SMILES: N#Cc1cccc(Oc2ccc3c(c2)COB3O)c1

IC50 [4]: 2000 nM
SMILES: Cc1ccc(Oc2ccc3c(c2)COB3O)cc1

IC50 [4]: 2700 nM
SMILES: COc1ccc(Oc2ccc3c(c2)COB3O)cc1

IC50 [4]: 6800 nM
SMILES: OB1OCc2cc(Oc3ccccc3)ccc21

IC50 [4]: 7700 nM
SMILES: OB1OCc2cc(Oc3ccc(F)cc3)ccc21

IC50 [4]: 1500 nM
SMILES: CCN(CC)C(=O)c1ccc(Oc2ccc3c(c2)COB3O)cc1

IC50 [4]: 1300 nM
SMILES: OB1OCc2cc(Oc3ccc(Cl)cc3)ccc21

IC50 [4]: > 30000 nM
SMILES: CN1CCN(S(=O)(=O)c2ccc(Oc3ccc4c(c3)COB4O)cc2)CC1

IC50 [4]: > 30000 nM
SMILES: N#Cc1ccc(Oc2cccc3c2B(O)OC3)cc1

IC50 [4]: 6000 nM
SMILES: N#Cc1ccc(Oc2cccc3c2COB3O)cc1

IC50 [4]: 3400 nM
SMILES: CCN(CC)S(=O)(=O)c1ccc(Oc2ccc3c(c2)COB3O)cc1

IC50 [4]: 3700 nM
SMILES: N#Cc1ccccc1Oc1ccc2c(c1)COB2O

IC50 [4]: 570 nM
SMILES: O=C(c1ccc(Oc2ccc3c(c2)COB3O)cc1)N1CCOCC1

SMILES: Cc1ccc([N+](=O)[O-])cc1S(=O)(=O)N(C)C
IC50 [21]: 2200 nM

SMILES: O=C1CCc2cc(OCCCCc3nnnn3C3CCCCC3)ccc2N1 [CILOSTAZOL]
IC50 [20]: 840 nM

SMILES: COc1ccc(C2CNC(=O)C2)cc1OC1CCCC1 (stereo not drawn) [ROLIPRAM]
inhibition (INH) [15]: 6%
IC50 [1]: 230 nM
IC50 [2]: 880 nM
IC50 [3]: 230 nM
IC50 [7]: 500 nM
inhibition (INH) [22]: 53%
IC50 [8]: 160 nM

IC50 [4]: 6400 nM
SMILES: O=C(O)c1ccc(Oc2ccc3c(c2)COB3O)cc1
IC50 [1]: > 10000 nM
IC50 [2]: > 10000 nM
IC50 [3]: > 10000 nM
inhibition [5]: inactive
Activity [6]: Non-toxic
IC50 [7]: > 10000 nM
IC50 [8]: > 10000 nM
inhibition [9]: inactive
